# Bioassay records from PubChem BioAssay.
# Most compounds without a hit are left out; they make up all but 1.8% or so of the library.
# SKN-1 inh: inhibitors of C. elegans SKN-1; C. elegans VP596 Pgst-4::GFP/RFP ratio, acrylamide-induced, 24 h; 360,000 compounds, 0.49% hits; inhibition, % at 21.8 µM;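 active = interference check ratio from 0.5 to 1.5 plus GFP to RFP signal ratio inhibition reaching or exceeding a fixed threshold, cut at about 30% in these data, passing the limit was not always enough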
# PABP polyA inh: PABP-poly(A) binding inhibition. AID 2014. PABP-poly(A) RNA binding, fluorescence polarization. calls only at 35 µM. 290,000 compounds, 1% hits. P11940;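 note: calls also rest on retests at 20 µM and on dose response follow-up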
# Target sequence (P11940 whole entry, looked up): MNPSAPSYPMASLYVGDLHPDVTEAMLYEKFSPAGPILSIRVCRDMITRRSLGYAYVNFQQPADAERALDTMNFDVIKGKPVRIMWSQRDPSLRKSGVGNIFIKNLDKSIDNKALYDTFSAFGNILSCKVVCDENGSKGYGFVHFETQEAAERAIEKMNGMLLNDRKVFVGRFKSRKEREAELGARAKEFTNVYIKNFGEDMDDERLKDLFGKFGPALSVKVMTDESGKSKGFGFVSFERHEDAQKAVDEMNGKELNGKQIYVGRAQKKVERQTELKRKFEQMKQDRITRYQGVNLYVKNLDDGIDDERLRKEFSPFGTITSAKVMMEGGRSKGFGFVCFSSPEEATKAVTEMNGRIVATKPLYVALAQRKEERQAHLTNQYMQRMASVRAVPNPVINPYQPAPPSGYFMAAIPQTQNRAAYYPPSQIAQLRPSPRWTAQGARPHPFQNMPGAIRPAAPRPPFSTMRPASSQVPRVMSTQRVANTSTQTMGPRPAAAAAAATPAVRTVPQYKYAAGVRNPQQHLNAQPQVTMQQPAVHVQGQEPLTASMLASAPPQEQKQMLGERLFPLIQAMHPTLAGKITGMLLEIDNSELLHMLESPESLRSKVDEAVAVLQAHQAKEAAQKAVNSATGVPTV
# MT1-MMP act inh: MT1-MMP (human) activation inhibition; P50281; HT1080 RFP-PRO-GFP cells, GFP/RFP ratio fluorescence, overnight; percent of plate control window, DMSO zero; GFP/RFP ratio change, % at 20 µM; 360,000 compounds, 0.061% hits; AID 651647;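 active = GFP/RFP ratio change of at least 30% with cell ATP level not reduced by more than half and red fluorescence within 50% of control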
#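 Assay system: HT1080 RFP-PRO-GFP cells. Benchmarks: DMSO vehicle wells and RFP-L50D-GFP reporter cell wells. Times: overnight cell settling, then overnight compound exposure, 37 °C, 5% CO2. Compound: 20 µM single dose, 1% DMSO. Read-out basis: GFP/RFP fluorescence ratio.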
# MLLE-PAM2 inh: blocks PAM2 peptide binding to the PABP1 MLLE domain | P11940 | GST-MLLE / FITC-PAM2 fluorescence polarization | inhibition, % at 20 µM | 360,000 compounds, 0.36% hits | AID 588489; in the data active = inhibition above about 35%, passing the limit was not always enough;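 note: plate controls were DMSO wells with GST-MLLE for no effect and wells lacking GST-MLLE protein for full effect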
# eIF4H inh: inhibitors of RNA binding by human eIF4H; Q15056; eIF4H fluorescence polarization binding assay; inhibition, % at 35 µM; 290,000 compounds, 0.94% hits; AID 2012;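 note: calls also rest on retests at 20 µM and on dose response follow-up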
# Numbers without * were called inactive; i = inactive; ? = inconclusive; . = not tested or not shown; + = active, no number. Unless noted, the rule behind the calls is not given here.
SMILES,SKN-1 inh,PABP polyA inh,MT1-MMP act inh,MLLE-PAM2 inh,eIF4H inh
Cc1cc(C)c2nc(C(F)(F)F)nc(N3CCN(C(=O)c4ccco4)CC3)c2c1,36*,i,-10,3,-8
c1ccc2c(c1)nnn2Cc1nnc2sc(-c3ccc4c(c3)OCCO4)nn12,4,i,-4,41*,-5
Cc1ccc(NC(=O)CN2C(=O)S/C(=C\c3ccc(-c4cccc(C(=O)O)c4C)o3)C2=O)cc1C,-4,i,-6,2,68*
O=C(Nc1cc(Cl)ccc1N1CCOCC1)c1ccc(Br)o1,-5,i,-4,-1,1
COc1ccc(NC(=O)CN(c2ccc(OC)c(Cl)c2)S(=O)(=O)c2ccccc2)cc1,8,i,-1,13,4
Brc1ccc(-c2cn3ccccc3n2)s1,84*,i,0,-6,-8
CCOC(=O)c1ccc(N2C(=O)CC(SCC(=O)Nc3ccc(S(N)(=O)=O)cc3)C2=O)cc1 (stereo unspecified),16,i,0,32,12
O=C(Nc1cccc(C(F)(F)F)c1)c1ccc2nc(-c3ccco3)c(-c3ccco3)nc2c1,-17,+,0,-14,75*
O=C(OCc1cc(=O)n2c(n1)sc1ccccc12)c1ccc2c(=O)n3c(nc2c1)CCC3,3,+,-3,-34,75*
O=C(C1COc2ccccc2O1)N1CCCC1 (stereo unspecified),-27,i,-1,14,-5
Cc1cc(C(=O)CN2C(=O)NC3(CCCc4ccccc43)C2=O)c(C)n1Cc1ccco1 (stereo unspecified),.,i,.,.,19
COc1ccc(NC(=O)c2ccccc2)c([N+](=O)[O-])c1,22,+,-3,8,?
Cc1cc2cc(CNC(=O)Nc3ccccc3)ccc2n1C,38*,i,41,63*,11
CC(C)[C@H](NC(=O)Cc1ccccc1)C(=O)OCc1cc(=O)n2c(n1)sc1ccccc12,-3,+,-2,-15,75*
C=CC[C@H](CC(=O)NCCO)C(=O)N[C@H](COC(=O)[C@@H](CC=C)Cc1ccc(F)cc1)Cc1ccccc1,-8,.,-1,14,.
COc1ccc(-n2ccnc(SCC(=O)NC3CCCC3)c2=O)cc1OC,3,.,1,51*,.
O=C(O)c1cnc2ccccc2n1,37*,i,-4,25,-1
Nc1ccc2oc(-c3ccccc3Cl)cc(=O)c2c1O,3,+,9,12,90*
CC1CC(C)(C)NC(=S)S1 (stereo unspecified),16,i,-1,41*,-4
Cc1c(Cl)cccc1NC(=O)CNC(=O)c1ccccc1F,6,+,4,5,2.4*
NC(=S)Nc1ccc(S(=O)(=O)c2ccc(NC(N)=S)cc2)cc1,19,i,2,43*,-14
CCOC(=O)CC1=C(C(=O)OCC)C(c2ccc(C)o2)C(C#N)=C(N)O1 (stereo unspecified),8,+,-23,50*,92*
CNC(=S)NNC(=O)c1sccc1OCc1ccc(Cl)cc1Cl,3,i,1,-86,-1
CC(OC(=O)Cn1cc(C(F)(F)F)ccc1=O)C(=O)N(C)c1ccccc1 (stereo unspecified),20,.,1,-8,.
C[C@@H](NC(=O)[C@@H]1Cc2ccccc2CN1)C(=O)Nc1ccc2c(c1)OCCO2,-4,i,-1,-6,6
SMILES,SKN-1 inh,PABP polyA inh,MT1-MMP act inh,MLLE-PAM2 inh,eIF4H inh
CCSc1nnc(NC(=O)C2CCCN(C(=O)c3ccc(Cl)cc3)C2)s1 (stereo unspecified),-3,.,1,-1,.
CC(=O)c1cccc(CN2CCc3ccc(NC(=O)C4CCCO4)cc3C2)c1 (stereo unspecified),8,i,1,1,0
CC(=O)Nc1ccc(C(=O)OCC(=O)N(C)C2CCCCC2)cc1,3,i,-2,2,+
C=C(C)c1cccc(C(C)(C)NC(=O)N2CCN(C(=O)OCC)CC2)c1,10,.,1,-6,.
Cc1sc2ncnc(SCC(=O)NC(=O)NCc3ccco3)c2c1C,9,+,-2,12,82*
CSc1nnc(-c2ccco2)c(-c2ccco2)n1,-10,+,1,26,97*
O=C(/C=C/c1ccccc1)Nn1cnnc1,35*,i,1,4,-2
O=C1c2ccccc2CCc2ccc(Br)cc21,36*,.,-1,6,.
COC(=O)C1(C(F)(F)F)C2C=CC(C2)N1S(=O)(=O)c1ccc(C)cc1 (stereo unspecified),15,i,1,6,8
CN1/C(=C/C(=O)CSc2ccccc2C(=O)O)C(C)(C)c2ccccc21,36*,i,13,-12,13
COc1ccc(C2(c3ccc(OC)cc3)NC(=O)N(CC(=O)NC3CCS(=O)(=O)C3)C2=O)cc1 (stereo unspecified),40*,.,-4,-7,.
COC(=O)CN1C(=S)N(c2ccc(Cl)cc2)C(=O)C1CC(=O)Nc1ccc(Cl)cc1 (stereo unspecified),19,i,2,-3,5
Cc1noc(C)c1C(=O)N(CC(=O)Nc1ccc(Cl)c(C(F)(F)F)c1)Cc1ccco1,8,.,2,18,.
CCc1nc2c(OCc3ccccc3C(=O)OC)cccn2c1N(C)C(=O)c1cccc(OC)c1,1,.,-9,5,.
NS(=O)(=O)c1ccc(NCc2cnc3ccccc3n2)cc1,3,.,4,-3,.
CC(C)c1ccccc1OCC(=O)Nc1ccc2[nH]ncc2c1,-14,i,1,5,-4
O=C(N/N=C/c1ccc(-c2ccc(S(=O)(=O)Nc3ncccn3)cc2)o1)c1cc2ccccc2cc1O,7,+,1,-6,83*
Cc1cc(Br)ccc1NC(=O)CNC(=O)c1cnn(C)c1,-5,.,0,-24,.
CCOC(=O)NCc1ccc2c(c1)cc(C)n2C,52*,i,33,18,20
CCC(C)COC(=O)C(C#N)c1nc2ccccc2nc1N1CCCCC1 (stereo unspecified),9,i,-17,-17,-1
N#CC1=C(N)N=C(SCc2cccc3ccccc23)C(C(N)=O)C12CCCCC2 (stereo unspecified),24,i,7,40*,-8
CSCCOC(=O)c1[nH]c2c(c1C)C(=O)CC(c1ccco1)C2 (stereo unspecified),7,i,1,-8,90
CC1(C(=O)Nc2ccc(Cl)cc2)Cc2c(-c3cccc(C(F)(F)F)c3)ccnc2O1 (stereo unspecified),6,.,3,1,.
COCCn1c(SCC(=O)c2c(N)n(C3CC3)c(=O)[nH]c2=O)nnc1-c1cccc(C)c1,-7,.,4,-4,.
O=C(c1ccco1)N1CCN(C(=O)c2cc(-c3ccncc3)nc3ccc(Br)cc23)CC1,34,.,-19,-45,.
CC1(C(=O)Nc2ccc(Cl)c(Cl)c2)CCN1C(=O)CCC1CCCC1 (stereo unspecified),14,.,9,-2,.
CCOC(=O)C1CCCN(C(=O)c2ccc(C(F)(F)F)nc2C)CC1 (stereo unspecified),15,.,3,1,.
